According to ChEMBL document CHEMBL1131058, “Studies on quinazolines and 1,2,4-benzothiadiazine 1,1-dioxides. 8.1, 2 synthesis and pharmacological evaluation of tricyclic fused quinazolines and 1,2,4-benzothiadiazine 1,1-dioxides as potential alpha1-adrenoceptor antagonists” (J Med Chem, 1998):

How the values were obtained:
Sigma 2 receptor [1] = assay: Binding affinity towards Sigma 2 receptor using [3H]ifenprodil in rat brain; assay type: tissue-based
Method in brief: (§1)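 Contract radioligand competition binding. Sources: 5-HT1 and 5-HT1A in rat brain cortex; 5-HT2 and σ2 in rat brain; σ in guinea pig brain; D2, rhD2 and rhD3 in CHO cells with [³H]spiperone; H1 in guinea pig lung with [³H]pyrilamine. Inhibition constants reported; no constant given where inhibition at 10 µM was below 50%.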

[2] = target: Histamine H1 receptor (Cavia porcellus) (UniProt P31389); assay: Compound is evaluated for binding affinity towards Histamine H1 receptor using [3H]pyrilamine in guinea pig lung at 10 uM; assay type: tissue-based
Chain of Histamine H1 receptor (Cavia porcellus) (P31389 whole entry): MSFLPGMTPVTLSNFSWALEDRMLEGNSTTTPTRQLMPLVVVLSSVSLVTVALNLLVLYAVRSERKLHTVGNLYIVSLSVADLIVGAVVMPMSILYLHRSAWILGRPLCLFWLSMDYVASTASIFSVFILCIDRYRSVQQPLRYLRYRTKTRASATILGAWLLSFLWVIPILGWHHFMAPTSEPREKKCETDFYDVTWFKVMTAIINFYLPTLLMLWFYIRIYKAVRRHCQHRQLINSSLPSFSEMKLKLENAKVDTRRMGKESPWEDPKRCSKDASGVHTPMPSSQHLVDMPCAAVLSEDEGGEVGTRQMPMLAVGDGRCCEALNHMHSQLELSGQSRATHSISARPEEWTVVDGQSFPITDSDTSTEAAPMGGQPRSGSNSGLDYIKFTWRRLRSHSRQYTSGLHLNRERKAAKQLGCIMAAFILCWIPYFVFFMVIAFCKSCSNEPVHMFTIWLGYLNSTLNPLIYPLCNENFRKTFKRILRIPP
Method in brief: (§2)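 Single-concentration screen at 10 µM in contract radioligand binding assays. Records whether inhibition of specific radioligand binding stayed below 50%.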

D(2) dopamine receptor [3] = target: T1, D(2) dopamine receptor (Homo sapiens, UniProt P14416); assay: Compound is evaluated for binding affinity towards Dopamine receptor D2 using [3H]-spiperone in CHO cells at 10 uM; assay type: cell-based
T1 sequence (P14416 whole entry): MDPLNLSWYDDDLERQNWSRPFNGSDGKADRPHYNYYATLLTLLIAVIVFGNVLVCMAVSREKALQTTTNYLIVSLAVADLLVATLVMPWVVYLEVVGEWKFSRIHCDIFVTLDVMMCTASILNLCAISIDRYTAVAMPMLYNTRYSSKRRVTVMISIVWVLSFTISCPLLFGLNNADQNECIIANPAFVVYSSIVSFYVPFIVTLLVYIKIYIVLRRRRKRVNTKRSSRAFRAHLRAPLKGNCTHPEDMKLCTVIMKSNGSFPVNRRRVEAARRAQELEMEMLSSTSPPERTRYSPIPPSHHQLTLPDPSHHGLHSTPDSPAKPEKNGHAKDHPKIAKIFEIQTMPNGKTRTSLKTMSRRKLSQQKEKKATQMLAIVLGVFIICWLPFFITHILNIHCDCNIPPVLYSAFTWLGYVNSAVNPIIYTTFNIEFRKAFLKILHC

[4] = target: Sodium channel alpha subunits; brain (Types I, II, III) (Rattus norvegicus, UniProt P04775+P04774+P08104); assay: Displacement of [3H]batrachotoxin from rat brain sodium channel; assay type: tissue-based
Method in brief: (§3)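 Radioligand competition binding was done by an outside contract lab (Pan Lab). Inhibition constants (Ki) were derived from displacement of the stated tritiated ligand. Each compound was tested at 10 µM. Where inhibition at that concentration stayed below 50%, no Ki was reported.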

[5] = target: 5-hydroxytryptamine receptor 1A (Rattus norvegicus) (UniProt P19327); assay: Compound is evaluated for binding affinity towards 5-hydroxytryptamine 1A receptor using [3H]-8-OH- -DPAT in rat brain cortex at 10 uM; assay type: tissue-based; method in brief: as §2
Chain of 5-hydroxytryptamine receptor 1A (Rattus norvegicus) (P19327 whole entry): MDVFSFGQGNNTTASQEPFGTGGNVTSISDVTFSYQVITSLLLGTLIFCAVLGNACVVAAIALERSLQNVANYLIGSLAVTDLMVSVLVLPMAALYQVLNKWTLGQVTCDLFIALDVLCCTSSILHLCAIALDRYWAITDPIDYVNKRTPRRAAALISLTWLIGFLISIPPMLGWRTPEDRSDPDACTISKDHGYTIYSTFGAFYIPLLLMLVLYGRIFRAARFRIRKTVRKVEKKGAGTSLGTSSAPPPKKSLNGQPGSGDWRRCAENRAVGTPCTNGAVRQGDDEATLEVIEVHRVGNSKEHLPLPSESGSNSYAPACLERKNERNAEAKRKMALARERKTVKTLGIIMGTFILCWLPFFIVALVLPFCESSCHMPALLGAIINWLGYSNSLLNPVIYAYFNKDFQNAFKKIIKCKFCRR

[6] = target: T2, Adrenergic receptor alpha-1 (Rattus norvegicus, UniProt P15823+P23944+P43140); assay: Compound is evaluated for binding affinity towards Alpha-1 adrenergic receptor in rat brain cortex membrane; assay type: cell membranes
T2 sequence (P15823 whole entry): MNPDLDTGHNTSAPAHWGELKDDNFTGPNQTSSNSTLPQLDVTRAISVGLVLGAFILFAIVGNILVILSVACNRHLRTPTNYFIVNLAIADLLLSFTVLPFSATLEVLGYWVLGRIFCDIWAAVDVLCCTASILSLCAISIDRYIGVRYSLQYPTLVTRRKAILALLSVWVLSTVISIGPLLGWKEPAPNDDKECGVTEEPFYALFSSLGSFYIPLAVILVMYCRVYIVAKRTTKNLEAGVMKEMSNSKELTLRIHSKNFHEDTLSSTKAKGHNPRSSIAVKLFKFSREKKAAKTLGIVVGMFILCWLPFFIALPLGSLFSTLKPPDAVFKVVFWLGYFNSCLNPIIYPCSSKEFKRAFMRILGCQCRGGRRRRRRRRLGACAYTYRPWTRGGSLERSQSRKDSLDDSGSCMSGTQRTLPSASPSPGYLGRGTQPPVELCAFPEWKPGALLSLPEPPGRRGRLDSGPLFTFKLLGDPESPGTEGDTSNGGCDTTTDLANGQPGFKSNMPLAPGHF
T2 sequence (P23944 whole entry): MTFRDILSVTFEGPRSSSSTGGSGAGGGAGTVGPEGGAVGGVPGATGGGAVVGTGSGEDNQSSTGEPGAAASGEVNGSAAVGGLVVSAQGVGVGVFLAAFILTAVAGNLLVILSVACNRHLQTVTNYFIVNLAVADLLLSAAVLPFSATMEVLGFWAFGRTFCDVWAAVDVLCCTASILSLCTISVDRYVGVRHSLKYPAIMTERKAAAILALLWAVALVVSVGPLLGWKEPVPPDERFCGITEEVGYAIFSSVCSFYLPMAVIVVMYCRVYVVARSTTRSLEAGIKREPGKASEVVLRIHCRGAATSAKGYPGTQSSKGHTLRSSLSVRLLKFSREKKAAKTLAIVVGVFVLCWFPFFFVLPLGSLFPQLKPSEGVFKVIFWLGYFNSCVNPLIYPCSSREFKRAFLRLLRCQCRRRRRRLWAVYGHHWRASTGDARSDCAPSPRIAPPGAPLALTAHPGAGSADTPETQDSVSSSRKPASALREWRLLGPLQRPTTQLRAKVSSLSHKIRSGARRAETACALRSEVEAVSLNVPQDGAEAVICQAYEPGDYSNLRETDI
T2 sequence (P43140 whole entry): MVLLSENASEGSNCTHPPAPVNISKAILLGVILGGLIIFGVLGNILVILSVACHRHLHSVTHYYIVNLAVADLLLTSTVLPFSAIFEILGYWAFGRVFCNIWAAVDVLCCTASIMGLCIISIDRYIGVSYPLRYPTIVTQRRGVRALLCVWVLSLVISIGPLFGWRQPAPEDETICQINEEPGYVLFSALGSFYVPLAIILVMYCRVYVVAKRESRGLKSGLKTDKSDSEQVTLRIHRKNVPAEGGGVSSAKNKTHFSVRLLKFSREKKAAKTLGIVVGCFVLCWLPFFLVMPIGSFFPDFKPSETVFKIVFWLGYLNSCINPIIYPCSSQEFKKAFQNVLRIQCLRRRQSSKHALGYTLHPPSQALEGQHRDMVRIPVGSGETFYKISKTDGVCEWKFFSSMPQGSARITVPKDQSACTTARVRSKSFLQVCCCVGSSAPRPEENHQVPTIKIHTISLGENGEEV
Method in brief: (§4)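 Triplicate competition binding against 0.2-0.25 nM [³H]prazosin in Tris buffer pH 7.4, 30 min at room temperature. Competitor range 0.1-200 nM. Nonspecific binding defined with 10 µM phentolamine. Reaction stopped by GF/B filtration with two cold Tris washes. Membrane protein 300-400 µg per assay. Ki calculated from the data; mean ± SEM of 3-6 experiments.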

D(2) dopamine receptor [7] = target: T1, D(2) dopamine receptor; assay: Compound is evaluated for binding affinity towards Dopamine receptor D2 using [3H]spiperone in CHO cells; assay type: cell-based; method in brief: as §1
Sigma 2 receptor [8] = assay: (§5) Binding affinity towards Sigma 2 receptor using [3H]ifenprodil in rat brain at 10 uM; assay type: tissue-based; method in brief: as §2
[9] = target: T3, Serotonin 1 (5-HT1) receptor (Rattus norvegicus, UniProt P28564+P30940+P19327+P28565); assay: Compound is evaluated for binding affinity towards 5-hydroxytryptamine 1 receptor using [3H]5-HT in rat brain cortex at 10 uM; assay type: tissue-based; method in brief: as §2
[10] = target: T2, Adrenergic receptor alpha-1; assay: Binding affinity towards Alpha-1 adrenergic receptor measured by displacement of [3H]prazosin from rat brain cortex membranes; assay type: cell membranes, Membrane; method in brief: as §4
Sigma 2 receptor [11] = assay: as §5; assay type: tissue-based; method in brief: as §3; remark: listed apart in the source
[12] = target: Sodium channel alpha subunits; brain (Types I, II, III) (Rattus norvegicus) (UniProt P04775+P04774+P08104); assay: Displacement of [3H]batrachotoxin from rat brain sodium channel at 10 uM; assay type: tissue-based; method in brief: as §3
[13] = target: T3, Serotonin 1 (5-HT1) receptor; assay: Compound is evaluated for binding affinity towards 5-hydroxytryptamine 1 receptor using [3H]5-HT in rat brain cortex; assay type: tissue-based; method in brief: as §1
Histamine H1 receptor = Histamine H1 receptor (Cavia porcellus, UniProt P31389); assay: Compound is evaluated for binding affinity towards Histamine H1 receptor using [3H]pyrilamine in guinea pig lung; assay type: tissue-based; method in brief: as §1
Chain of Histamine H1 receptor (P31389 whole entry): as the sequence (P31389 whole entry) above

D(3) dopamine receptor = D(3) dopamine receptor (Homo sapiens, UniProt P35462); assay: Compound is evaluated for binding affinity towards recombinant human Dopamine receptor D3 using [3H]spiperone in CHO cells; assay type: cell-based; method in brief: as §1
Chain of D(3) dopamine receptor (P35462 whole entry): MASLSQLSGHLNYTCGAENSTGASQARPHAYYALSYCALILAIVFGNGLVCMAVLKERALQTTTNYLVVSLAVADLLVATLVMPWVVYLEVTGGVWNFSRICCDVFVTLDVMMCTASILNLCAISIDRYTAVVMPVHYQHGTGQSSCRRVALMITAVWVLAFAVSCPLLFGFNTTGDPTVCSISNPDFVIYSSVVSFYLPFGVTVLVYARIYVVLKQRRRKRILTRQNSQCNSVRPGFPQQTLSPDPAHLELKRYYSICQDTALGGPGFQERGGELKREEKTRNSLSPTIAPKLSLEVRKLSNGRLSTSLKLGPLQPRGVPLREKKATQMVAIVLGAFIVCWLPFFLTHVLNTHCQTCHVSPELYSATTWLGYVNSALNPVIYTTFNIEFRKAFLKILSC

[14] = target: Alpha-2A adrenergic receptor (Homo sapiens) (UniProt P08913); assay: Compound is evaluated for binding affinity towards Alpha-2A adrenergic receptor using [3H]MK912 at 10 uM
Chain of Alpha-2A adrenergic receptor (Homo sapiens) (P08913 whole entry): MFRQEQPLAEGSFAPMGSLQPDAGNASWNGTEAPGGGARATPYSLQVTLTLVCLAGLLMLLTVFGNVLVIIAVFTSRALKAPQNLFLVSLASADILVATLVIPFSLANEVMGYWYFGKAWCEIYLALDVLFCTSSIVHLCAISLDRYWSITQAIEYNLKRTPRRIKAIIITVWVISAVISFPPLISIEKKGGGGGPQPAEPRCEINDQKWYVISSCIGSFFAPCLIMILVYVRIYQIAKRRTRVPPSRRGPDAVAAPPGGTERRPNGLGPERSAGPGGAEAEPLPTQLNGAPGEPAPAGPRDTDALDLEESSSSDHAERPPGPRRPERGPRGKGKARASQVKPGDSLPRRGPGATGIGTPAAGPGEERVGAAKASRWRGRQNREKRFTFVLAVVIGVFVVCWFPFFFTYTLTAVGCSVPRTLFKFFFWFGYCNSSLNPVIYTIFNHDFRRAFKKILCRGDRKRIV

Q: What does the source list for `Oc1nc2ccccc2c2ncc(CN3CCN(c4ccccc4Cl)CC3)n12`?
A: Ki (Sigma 2 receptor [1]): 3.05 µM; inhibition [2]: < 50%; inhibition (D(2) dopamine receptor [3]): < 50%; Ki [4]: 2.46 µM; inhibition [5]: < 50%; Ki [6]: 0.00712 µM

Q: How did the Ki (D(2) dopamine receptor [7]) turn out when `COc1ccccc1N1CCN(CC2CN=C3c4ccccc4N=C(SC)N32)CC1` (stereo not given) was run?
A: 0.449 µM

Q: What about the Inhibition (Sigma 2 receptor [8]) of the same compound?
A: < 50%

Q: And the Ki [9]?
A: 1.839 µM

Q: And the Ki [4]?
A: 0.404 µM

Q: Which Ki [10] does the source give for `COc1ccccc1N1CCN(Cc2cnc3c4ccccc4nc(O)n23)CC1` here?
A: 0.00506 µM

Q: What about the inhibition [2] of the same compound?
A: < 50%

Q: What about the inhibition (Sigma 2 receptor [11]) of the same compound?
A: < 50%

Q: And the Ki [4]?
A: 5.38 µM

Q: Which results are given for `COc1ccccc1N1CCN(Cc2cn3c(O)nc4ccccc4c3n2)CC1`?
A: Ki [10]: 0.00653 µM; Ki (Sigma 2 receptor [1]): 4.88 µM; inhibition [2]: < 50%; Ki [4]: 4.81 µM; inhibition [5]: < 50%

Q: Which results are given for `COc1ccccc1N1CCN(CC2CN3C(=O)Nc4ccccc4C3=N2)CC1` (stereo not given)?
A: inhibition [12]: < 50%; inhibition (Sigma 2 receptor [11]): < 50%; Ki [13]: 2.5 µM; Ki (Histamine H1 receptor): 0.961 µM; Ki (D(3) dopamine receptor): 2.2 µM

Q: With `COc1ccccc1N1CCN(C[C@@H]2CN=C3c4ccccc4NC(=O)N32)CC1` as the compound, how does the inhibition [14] read?
A: < 50%
